Assay results: ChEMBL document CHEMBL1125898, “Synthesis and biological activity of 2'-deoxy-4'-thio pyrimidine nucleosides” (J Med Chem, 1991); call rule not given here

How the values were obtained:
[1] = system: CCRF-CEM; assay: The concentration required to inhibit cell growth to 50% of untreated controls in human T-cell leukemia CCRF-CEM cells; type: functional, cell-based
[2] = system: HEp-2; assay: The concentration required to produce a 50% inhibition of clone formation in human epidermoid carcinoma H-Ep-2 cells; type: functional, cell-based
[3] = system: L1210; assay: The concentration required to produce a 50% reduction in the rate of cell proliferation in murine leukemia L1210 cells; type: functional, cell-based; conditions: Mus musculus
[4] = system: HEp-2; assay: The concentration required to produce a 50% inhibition of clone formation in human epidermoid carcinoma H-Ep-2 cells; NA=no cytotoxicity at 160 uM; type: functional, cell-based
How it was run: (§1)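 Highest concentration tested was 160 μM. IC50 is the concentration giving a 50% inhibition of clone formation (H-Ep-2) or a 50% reduction in the rate of cell proliferation (L1210).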

[5] = system: L1210; assay: The concentration required to produce a 50% reduction in the rate of cell proliferation in murine leukemia L1210 cells; NA=no cytotoxicity at 160 uM; type: functional, cell-based, Mus musculus; how it was run: as §1

IC50 [1] [nM]	IC50 [2] [nM]	IC50 [3] [nM]	Structure (SMILES)	IC50 [4]	IC50 [5]
3500	< 200	1000	Nc1ccn(C2C[C@H](O)[C@@H](CO)S2)c(=O)n1 (stereo not given in full)	–	–
–	–	–	O=c1ccn(C2CC(O)C(CO)S2)c(=O)[nH]1 (stereo not given)	Not Active	Not Active
670	140	120	Cc1cn([C@H]2C[C@H](O)[C@@H](CO)S2)c(=O)[nH]c1=O [4'-THIOTHYMIDINE]	–	–
4000	2100	2700	O=c1ccn([C@H]2C[C@H](O)[C@@H](CO)S2)c(=O)[nH]1	–	–
–	25000	66000	Cc1cn([C@@H]2C[C@H](O)[C@@H](CO)S2)c(=O)[nH]c1=O	–	–
–	< 200	1200	Nc1ccn([C@H]2C[C@H](O)[C@@H](CO)S2)c(=O)n1 [4'-THIO-2'-DEOXYCYTIDINE]	–	–
